According to ChEMBL document CHEMBL1145384, “Novel C-6 fluorinated acyclic side chain pyrimidine derivatives: synthesis, (1)H and (13)C NMR conformational studies, and antiviral and cytostatic evaluations” (J Med Chem, 2007):

How the values were obtained:
SW-620 = assay: Growth inhibition of SW620 cells after 72 hrs by MTT assay; format: functional, cell-based; details: Homo sapiens, SW-620, 72 h
Outline: (§1)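 Tumor lines grown as monolayers in DMEM with 10% FBS, 2 mM L-glutamine and penicillin. Freshly diluted compounds added, solvent tested at matching concentrations; after 72 h growth measured by MTT. IC50 obtained by linear regression of concentrations bracketing 50% growth; mean of three separate experiments.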

[1] = Cytotoxicity against HEL cells assessed as cell growth after 7 days; format: cell-based; details: human
L1210 = assay: Growth inhibition of mouse L1210 cells after 72 hrs by MTT assay; format: functional, cell-based; details: L1210, 72 h
Coxsackievirus B4 = assay: Antiviral activity against coxsackie B4 virus in HeLa cells assessed as reduction of virus plaque formation after 7 days; format: functional, organism-based; details: Enterovirus B, 168 h
Punta Toro virus = assay: Antiviral activity against Punta Toro virus in Vero cells assessed as reduction of virus plaque formation after 7 days; format: functional, organism-based; details: 168 h
Sindbis virus = assay: Antiviral activity against sindbis virus in Vero cells assessed as reduction of virus plaque formation after 7 days; format: functional, organism-based; details: 168 h
MCF7 = assay: Growth inhibition of MCF7 cells after 72 hrs by MTT assay; format: functional, cell-based; details: Homo sapiens, MCF7, 72 h; outline: as §1
HEp-2 = assay: Growth inhibition of Hep2 cells after 72 hrs by MTT assay; format: functional, cell-based; details: Homo sapiens, HEp-2, 72 h; outline: as §1
HeLa = assay: Growth inhibition of HeLa cells after 72 hrs by MTT assay; format: functional, cell-based; details: Homo sapiens; outline: as §1
[2] = Cytotoxicity against HEL cells assessed as cell morphology after 7 days; format: cell-based; details: human
Outline: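 Uninfected confluent HEL cultures exposed to compounds; MCC recorded as lowest concentration producing a microscopically detectable alteration of normal cell morphology at day 7.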

Human betaherpesvirus 5 [3] = assay: Antiviral activity against human cytomegalovirus Davis in HEL cells assessed as reduction of plaque formation after 7days; format: functional, organism-based; details: Human betaherpesvirus 5, Davis, 168 h
Outline: (§2)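 Confluent HEL fibroblasts infected with HCMV (Davis or AD-169) at 100 PFU per well; after 2 h adsorption, residual virus removed and medium with serial compound concentrations added (duplicate wells). Incubated 7 days; EC50 taken as concentration reducing plaque formation by 50%.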

Human alphaherpesvirus 3 [4] = assay: Antiviral activity against thymidine kinase deficient Varicella-Zoster virus 07/1 assessed as reduction of plaque formation; format: functional, organism-based; details: Human alphaherpesvirus 3, 07/1
Outline: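 Plaque reduction assay in HEL cells against TK+ (OKA) and TK- (07/1) VZV strains; virus input 100 PFU; EC50 as concentration giving 50% plaque reduction.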

[5] = Growth inhibition of human Molt4/C8 cells after 72 hrs by MTT assay; format: functional, cell-based; details: MOLT-4, 72 h
[6] = test system: Mammalian orthoreovirus 1; assay: Antiviral activity against reovirus1 virus in Vero cells assessed as reduction of virus plaque formation after 7 days; format: functional, organism-based; details: Mammalian orthoreovirus 1, Vero, 168 h
Human alphaherpesvirus 3 [7] = assay: Antiviral activity against thymidine kinase expressing Varicella-Zoster virus OKA assessed as reduction of plaque formation; format: functional, organism-based; details: Human alphaherpesvirus 3, OKA
MIA PaCa-2 = assay: Growth inhibition of MiaPaCa2 cells after 72 hrs by MTT assay; format: functional, cell-based; details: Homo sapiens, MIA PaCa-2, 72 h; outline: as §1
Human betaherpesvirus 5 [8] = assay: Antiviral activity against human cytomegalovirus AD169 in HEL cells assessed as reduction of plaque formation after 7 days; format: functional, organism-based; details: Human betaherpesvirus 5, AD169, HEL, 168 h; outline: as §2
CCRF-CEM = assay: Growth inhibition of human CEM cells after 72 hrs by MTT assay; format: functional, cell-based
Human respirovirus 3 = assay: Antiviral activity against parainfluenza 3 virus in Vero cells assessed as reduction of virus plaque formation after 7 days; format: functional, organism-based; details: Human respirovirus 3, Vero, 168 h

SMILES	IC50 (SW-620) [µM]	CC50 at 168 h [1] [µM]	IC50 (L1210) [µM]	EC50 (Coxsackievirus B4) [µM]	EC50 (Punta Toro virus) [µM]	EC50 (Sindbis virus) [µM]	IC50 (MCF7) [µM]	IC50 (HEp-2) [µM]	IC50 (HeLa) [µM]	MCC at 168 h [2] [µM]	EC50 (Human betaherpesvirus 5 [3]) [µM]	EC50 (Human alphaherpesvirus 3 [4]) [µM]	IC50 [5] [µM]	EC50 [6] [µM]	EC50 (Human alphaherpesvirus 3 [7]) [µM]	IC50 (MIA PaCa-2) [µM]	EC50 (Human betaherpesvirus 5 [8]) [µM]	IC50 (CCRF-CEM) [µM]	EC50 (Human respirovirus 3) [µM]
COc1cc(/C=C(\C)c2ccc(F)cc2)nc(OC)n1	56	88	> 200	> 40	40	> 40	16	20	17	100	> 20	> 20	> 200	> 40	> 20	> 100	> 20	74	> 40
COc1cc(CC(C)(O)CF)nc(OC)n1 (stereo unspecified)	> 200	> 100	> 200	> 200	> 200	> 200	> 200	> 200	> 200	> 100	> 100	> 100	> 200	> 200	> 100	> 200	> 100	> 200	> 200
CC(=O)OC(C)(CF)Cc1cc(O)nc(O)n1 (stereo unspecified)	> 200	> 100	> 200	> 200	> 200	> 200	> 200	> 200	> 200	> 100	> 100	> 100	> 200	> 200	> 100	> 200	> 100	> 200	> 200
COc1cc(/C=C(/O)C(F)(F)F)nc(OC)n1	> 200	> 100	> 200	> 200	> 100	> 100	> 200	> 200	> 200	> 100	> 100	> 100	80	> 100	> 100	> 200	> 80	> 200	> 100
COc1cc(CC(C)(O)c2ccc(F)cc2)nc(OC)n1 (stereo unspecified)	> 100	> 100	> 200	40	120	> 200	> 100	> 100	> 100	> 100	59	> 100	> 200	200	> 100	> 100	> 100	> 200	120
COc1nc(CC(C)(O)c2ccc(F)cc2)c(C)c(OC)n1 (stereo unspecified)	≥ 100	> 100	195	> 40	> 200	> 200	38	43	35	> 100	20	45	144	> 200	80	65	45	136	> 200
COc1nc(CC(C)(O)C(F)(F)F)c(-c2ccccc2)c(OC)n1 (stereo unspecified)	20	35	82	> 40	> 40	> 40	> 17	19	17	4	> 0.8	> 20	118	> 40	> 20	20	> 0.8	70	> 40
COc1nc(OC)c(Br)c(C(Br)Br)n1	0.4	1.7	8.8	> 40	> 40	40	6	2	1	100	> 20	10.5	8.5	> 40	8.8	2	> 20	7.1	40
Nc1ncnc2c1ncn2C[C@H](O)CO [(S)-DHPA]	–	–	–	> 250	> 250	> 250	–	–	–	–	–	–	–	> 250	–	–	–	–	> 250
Nc1nc2c(ncn2COCCO)c(=O)[nH]1 [ACYCLOVIR]	–	649	–	–	–	–	–	–	–	> 1780	–	–	–	–	–	–	–	–	–
Nc1ccn(C[C@@H](CO)OCP(=O)(O)O)c(=O)n1 [CIDOFOVIR]	–	51	–	–	–	–	–	–	–	≥ 1270	0.41	–	–	–	–	–	0.41	–	–
Nc1nc2c(ncn2COC(CO)CO)c(=O)[nH]1 [GANCICLOVIR]	–	172	–	–	–	–	–	–	–	> 1580	1.3	–	–	–	–	–	4.8	–	–
NC(=O)c1ncn([C@@H]2O[C@H](CO)[C@@H](O)[C@H]2O)n1 [RIBAVIRIN]	–	–	–	150	150	50	–	–	–	–	–	–	–	250	–	–	–	–	150
O=c1[nH]c(=O)n([C@H]2C[C@H](O)[C@@H](CO)O2)cc1/C=C/Br [BRIVUDINE]	–	408	–	> 250	> 250	> 250	–	–	–	≥ 1200	–	168	–	> 250	0.014	–	–	–	> 250
